Series [1] deals with Rattus norvegicus. As to the kind of experiment: In vivo neuroprotective activity in Sprague-Dawley rat transient middle cerebral artery occlusion model assessed as reduction of brain-water content at 6 mg/kg, iv measured 24 hrs post reperfusion. The format is functional, organism-based. Further details: dose 6 mg/kg. A digest of the protocol:
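Male SD rats (7 weeks, 260-280 g) had 60 min transient right MCA occlusion with a nylon filament, then reperfusion. Saline or drug (1.5, 3.0, 6.0 mg/kg) was injected iv at reperfusion. Animals without neurological deficit were replaced. At 24 h brains were oven-dried at 110 °C for 24 h, and water content was taken as (wet−dry)/wet; n = 12.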

In series [2] the test system is Rattus norvegicus. As to the kind of experiment: In vivo neuroprotective activity in Sprague-Dawley rat transient middle cerebral artery occlusion model assessed as reduction of infarct size at 6 mg/kg, iv measured 24 hrs post reperfusion by TTC staining assay relative to vehicle-treated control. The format is functional. The procedure, abridged: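 Male Sprague-Dawley rats, 7 weeks, 260–280 g, under 10% chloral hydrate ip. Right MCA occluded 60 min by tip-burned 4-0 nylon thread via common carotid, then reperfused. Saline or drug given iv at reperfusion, ethanol as cosolvent. Killed 24 h later; six 2 mm slices in 1% TTC in PBS, 37 °C, 30 min. Infarct area traced as % of total area; n = 12.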

The subject of series [3] is PC-12. The series is described as follows: Neuroprotective activity in rat PC12 cells assessed as attenuation of oxygen-glucose deprivation-induced cellular damage at 10 uM by MTT assay relative to control. In kind it is functional. A digest of the protocol:
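PC12 cells were seeded at 5×10^3/well for 24 h. OGD insult was low-glucose medium plus 5 mM sodium dithionite for 24 h, given together with 10 µM compound. MTT (5 mg/mL) was added for 4 h and absorbance read at 570 nm. Viability was expressed as % of full-medium control; n = 3.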
(Tetrazolium assays rely on reduction of a dye to a coloured formazan, in cell work by metabolically active cells.)

Series [4] is described as follows: Cytotoxicity against rat PC12 cells assessed as cell proliferation at 10 uM by MTT assay relative to control. In kind it is cell-based, PC-12. As to conditions: read-out: Activity. A digest of the protocol:
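PC12 cells were grown in DMEM with 5% FBS, 5% horse serum and 2 mM glutamine at 37 °C, 5% CO2. They were seeded at 5×10^3 cells/well for 24 h, then exposed to 10 µM compound in full medium. Viability was read by MTT (5 mg/mL, 4 h) at 570 nm as % of control absorbance; n = 3.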

Activity calls are given as the source filed them. The rule behind the calls is not given here.

Regarding `CC1=NN(c2ccccc2)C(=O)C1`, the result in series [1] and in series [2] was Active.

On to `Cc1c(N2CCN(C)CC2)c(=O)oc2cc(O)cc(O)c12`, for which, in series [3], the Activity was determined as 52.7%. Besides, in series [4], the viability at 10 µM was 107%.

For the compound `Cc1c(N2CCN(C(c3ccc(F)cc3)c3ccc(F)cc3)CC2)c(=O)oc2cc(O)cc(O)c12`, the Activity in series [3] worked out at 47.8%. Besides, the viability at 10 µM in series [4] stood at 102%.

As for `Cc1c(N2CCN(C)CC2)c(=O)oc2cc(O)cc(OCCc3ccccn3)c12`, in series [3], the Activity came to 48.2%. Besides, the viability at 10 µM in series [4] was determined as 152%.

Take `CCCCCCCNC(=O)N1CCN(c2c(C)c3c(O)cc(O)cc3oc2=O)CC1`: the Activity in series [3] was determined as 43.4%. The viability at 10 µM in series [4] was 99.3%.

With `CCCCNC(=S)N1CCN(c2c(C)c3c(O)cc(O)cc3oc2=O)CC1`, the Activity in series [3] is on record as 48.9%. Further, the viability at 10 µM in series [4] was 103%.

Consider `Cc1cc(O)c2c(C)c(N3CCN(C)CC3)c(=O)oc2c1`, for which the Activity in series [3] is 47.3%. Moreover, in series [4], the viability at 10 µM was 99.5%.

As to `Cc1c(N2CCN(C(=S)Nc3cccc(F)c3)CC2)c(=O)oc2cc(O)cc(O)c12`, the Activity in series [3] is 48.8%. Also, the viability at 10 µM in series [4] is 101%.

In the case of `Cc1c(N2CCN(C)CC2)c(=O)oc2cc(N(C)C)ccc12`, the Activity in series [3] stood at 45.8%. The viability at 10 µM in series [4] stood at 97.8%.

Regarding `Cc1c(N2CCN(C)CC2)c(=O)oc2cc(O)cc(OC(C)C)c12`, in series [3], the Activity was found to be 51.8%. The viability at 10 µM in series [4] was found to be 119%.

Consider `Cc1c(N2CCN(C(=O)C(F)(F)F)CC2)c(=O)oc2cc(O)cc(O)c12`, for which the Activity in series [3] came to 49.3%. Besides, the viability at 10 µM in series [4] came to 97.4%.

For the origin of these results see ChEMBL document CHEMBL2417530, “Coumarin derivatives protect against ischemic brain injury in rats” (Eur J Med Chem, 2013).
